Results from article PMC5472370 (ACS Omega, 2017).

How the values were obtained:
[1] = target: BACE1 D32N mutant (Homo sapiens, UniProt P56817, D93N); assay: SPR binding to BACE1 D32N mutant; conditions: BACE1 D32N catalytic-site mutant
How it was run: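 Catalytic-site D32N ectodomain (residues −16 to 393, C-terminal His- plus StrepII-tag), expressed in and purified from E. coli. Amine-coupled to a CM7 chip and run under conditions similar to wild type: 25 °C, 30 s injections at 30 µL/min, DMSO solvent correction. Concentration series 0.03, 0.06, 0.13, 0.25 and 0.50 mM.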

[2] = target: T1, mature BACE1 ectodomain (Homo sapiens, UniProt P56817); assay: WaterLOGSY ligand-observed NMR binding; conditions: 30-fold excess of ligand, performed once
T1 sequence (P56817 46-454 limits assumed): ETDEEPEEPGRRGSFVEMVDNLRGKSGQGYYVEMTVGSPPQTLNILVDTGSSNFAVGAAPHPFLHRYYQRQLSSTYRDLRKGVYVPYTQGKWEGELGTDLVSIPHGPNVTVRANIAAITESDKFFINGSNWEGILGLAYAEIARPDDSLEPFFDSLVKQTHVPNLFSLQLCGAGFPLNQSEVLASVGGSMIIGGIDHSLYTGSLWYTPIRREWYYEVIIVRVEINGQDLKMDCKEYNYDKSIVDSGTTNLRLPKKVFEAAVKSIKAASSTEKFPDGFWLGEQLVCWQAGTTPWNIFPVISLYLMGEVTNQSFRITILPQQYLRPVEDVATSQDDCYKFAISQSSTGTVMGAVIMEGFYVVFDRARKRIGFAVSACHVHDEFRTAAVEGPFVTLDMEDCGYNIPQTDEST
How it was run: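 Ligand-observed NMR on 5 µM mature ectodomain with 0.15 mM ligand (1:30 protein/ligand, ligand from 100 mM DMSO-d6 stock) and D2O added. Recorded at 27 °C on a 600 MHz spectrometer with cryoprobe. Both 1D 1H and WaterLOGSY spectra acquired: 32K points, 14 ppm sweep width, 128 scans. Run at physiological pH, then repeated at acidic pH.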

[3] = target: T1, mature BACE1 ectodomain; assay: SPR competition with OM99-2; conditions: binding before and after OM99-2 injection, pH 4.5
How it was run: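 Run at pH 4.5 on immobilized wild-type ectodomain: 10 mM NaOAc, 150 mM NaCl, 0.05% Tween 20, 5% DMSO, 25 °C. Fragments injected before and after an injection of the peptide inhibitor OM99-2; binding responses compared. Concentration series 0.03, 0.06, 0.13, 0.25 and 0.50 mM.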

[4] = target: T1, mature BACE1 ectodomain; assay: SPR binding to immobilized WT BACE1
How it was run: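 Mature ectodomain and a neutravidin reference were amine-coupled on CM7 chips; runs at 25 °C. Running buffers: HBS-N pH 7.4, or 10 mM NaOAc pH 4.5 with 150 mM NaCl; both with 0.05% Tween 20 and 5% DMSO. Injections 30 s at 30 µL/min, with DMSO correction over 2.5–6.5%. Screened at 0.25 mM in duplicate (forward and reverse order) against BACE1, neutravidin and a blank spot. Top 10% retested over 0.03–0.500 mM (8 points, 1.5-fold).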

BACE1 D32N mutant, sequence (P56817 46-454 D93N): as the sequence (P56817 46-454 limits assumed) above, with D48N counted along it

| Structure (SMILES) | SPR D32N binding [1] | WaterLOGSY signal at pH 7.5 [2] | SPR OM99-2 competition [3] | SPR binding at pH 4.5 ([4]; WT BACE1, pH 4.5) | WaterLOGSY signal at pH 4.5 ([2]; pH 4.5) | SPR binding to WT BACE1 (mature BACE1 ectodomain) ([4]; pH not stated) |
| --- | --- | --- | --- | --- | --- | --- |
| Brc1cc2c(N3CCNCC3)nccn2c1 [Compound 10, 7-Bromo-1-piperazin-1-yl-pyrrolo[1,2-a]pyrazine] | bound | clear positive | bound | nonspecific binding | – | – |
| CC1(c2ccccc2)COCC(N)=N1 (centres unmarked) [Compound 14, 5-Methyl-5-phenyl-2,6-dihydro-1,4-oxazin-3-amine] | lost binding | – | drastically reduced | – | strong positive | bound strongly |
| CN(C)c1nc(N2CCCC2)nc2ccccc12 [Compound 12, N,N-Dimethyl-2-pyrrolidin-1-yl-quinazolin-4-amine] | bound | clear positive | reduced binding | – | – | – |
